Screens (PubChem BioAssay)
Compounds with a hit are over-represented: about 3.7% of the library has one in this group of screens.
KCNK9 inh – human KCNK9 channel inhibition | 1.2% of 310,000 active | HEK293 KCNK9, FluxOR thallium flux fluorescence; stronger effect = lower value | B-score at 10 µM | Q9NPC2;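 active = ratio B-score over 3 SD below the library mean, with starting fluorescence within 5 SD of its mean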;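 also: negative B-score means less thallium flux so channel inhibition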
Kir21 inh – inhibitors of mouse Kir2.1 inward-rectifier potassium channel; 0.85% of 310,000 active; HEK293-Kir2.1, FluxOR thallium flux fluorescence; stronger effect = lower value; B-score at 10 µM; AID 1672; P35561;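 active = fluorescence ratio B-score at or below minus 3 SD of library scores, with starting-brightness B-score within 2 SD, cut at about -4.2 in these data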;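 also: channel flux triggered by added potassium and thallium sulfate stimulus; B-score of peak minus minimum fluorescence over baseline after thallium stimulus; more negative B-score means stronger Kir2.1 block with less thallium influx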
Target sequence (P35561 whole entry, looked up): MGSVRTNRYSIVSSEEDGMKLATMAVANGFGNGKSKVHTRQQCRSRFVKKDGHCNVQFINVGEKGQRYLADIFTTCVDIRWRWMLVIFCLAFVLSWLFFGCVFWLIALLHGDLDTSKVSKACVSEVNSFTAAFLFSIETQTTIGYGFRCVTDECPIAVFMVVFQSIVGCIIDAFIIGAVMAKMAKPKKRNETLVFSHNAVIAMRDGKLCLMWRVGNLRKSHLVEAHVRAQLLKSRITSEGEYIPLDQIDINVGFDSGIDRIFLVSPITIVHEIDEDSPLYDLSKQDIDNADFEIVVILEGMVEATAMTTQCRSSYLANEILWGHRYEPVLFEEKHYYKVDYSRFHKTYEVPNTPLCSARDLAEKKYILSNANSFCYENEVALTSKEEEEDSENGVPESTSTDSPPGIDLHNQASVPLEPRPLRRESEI
hERG rescue – hERG (human) protection from proarrhythmic block; 0.51% of 310,000 active; activation (rescue from dofetilide block), less the hit threshold, % at 10 µM; AID 1511; CHO-hERG, FluxOR thallium flux, dofetilide IC70 present;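 active = activation above the mean of controls blocked by dofetilide plus 5 SD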;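 also: thallium influx through hERG after potassium depolarization seen as dye fluorescence rise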
KCNK3 block – human KCNK3 channel inhibition, primary screen | O14649 | B-score at 10 µM | AID 602410 | 0.84% of 340,000 active | CHO-KCNK3 thallium flux, FluxOR fluorescence; stronger effect = lower value;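 active = B-score under library mean minus 4 SD, starting fluorescence ratio at most library mean plus 5 SD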;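 also: more negative B-score means stronger inhibition of thallium flux through KCNK3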
KCNQ1 pot – potentiators or activators of human KCNQ1 potassium channel; P51787; CHO-K1 KCNQ1, thallium flux FluxOR fluorescence; stronger effect = higher value; B-score at 10 µM; 0.35% of 310,000 active;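 active = fluorescence ratio B-score, a plate-corrected score, at least three library SD, with initial intensity B-score within 5 SD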
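Doses: Single concentration per compound, DMSO matched to controls | Test system: KCNQ1-transfected CHO-K1 cells | Timing: 90 min dye loading and 20 min compound exposure, both at room temperature | Measured by: Kinetic FluxOR thallium fluorescence, 10-s 1-Hz baseline, 110-s post-stimulus read | Medium: Assay buffer with matched DMSO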
KCNQ1 block – human KCNQ1 channel inhibition | P51787 | CHO-K1 KCNQ1, FluxOR thallium flux fluorescence; stronger effect = higher value | B-score at 10 µM | 1.3% of 310,000 active;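 active = compounds whose thallium flux B-score, printed positive for inhibition, exceeds three library SD while starting fluorescence stays within three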;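 also: channel opened by potassium depolarization with thallium stimulus after 20 min compound exposure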
KCNK9 inh conf – human KCNK9 inhibitor confirmation. shares compounds with KCNK9 inh. HEK293 KCNK9 cells, FluxOR thallium flux fluorescence. inhibition, % at 10 µM. 43% of 4,900 active;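 active = thallium signal inhibited by more than 5 SD of the compound-free buffer control wells, on both duplicate plates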;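 also: 0% = assay buffer control wells without compound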
Kir21 sel – mouse Kir2.1 off-target activity of KCNK9 modulators; 4% of 4,900 active; shares compounds with KCNK9 inh; Kir2.1 cells, FluxOR thallium flux fluorescence; AID 492993; inhibition, % at 10 µM;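 active = thallium signal drop more than 5 SD beyond the mean of the no-compound control wells, seen in both duplicate plates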;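 also: signal is fluorescence rise after thallium addition divided by baseline fluorescence; plate controls were assay buffer only for no effect and full block by chlorpromazine control for full effect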
KCNK9 uninduced – non-induced cell nonspecific activity of KCNK9 modulators. shares compounds with KCNK9 inh. non-induced KCNK9-HEK293, FluxOR thallium flux. inhibition, % at 10 µM. 40% of 4,900 active;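 active = thallium signal drop beyond 5 SD of the untreated control mean, on both duplicate plates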;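 also: plate controls were buffer only IC0 wells for no effect and SID17386958 at its maximal inhibitory level for full effect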
Active calls of the source: *; i = inactive; / = no result shown.

SMILES	KCNK9 inh	Kir21 inh	hERG rescue	KCNK3 block	KCNQ1 pot	KCNQ1 block	KCNK9 inh conf	Kir21 sel	KCNK9 uninduced
COC(=O)C1=NN(C(=O)c2cccc(Br)c2)C(O)(c2ccc(Cl)cc2)C1 (stereo unspecified)	i	-0.85	59*	i	82*	i	i	i	i
C=CCn1c(O)c(N=NC(=O)CNC(=O)Cc2ccccc2)c2ccccc21	i	-0.47	-4	i	i	i	/	/	/
S=C(NCCc1ccccc1)NC1CCCCCC1	i	0.69	-14	i	i	i	/	/	/
O=c1oc(CCCO)cc2ccccc12	/	/	/	i	/	/	/	/	/
CCC(C(=O)N1CCN(c2cccc(Cl)c2)CC1)c1ccccc1 (stereo unspecified)	-11*	0.15	-8	-11*	i	i	50%*	i	32%*
O=C(NC(NC1CCS(=O)(=O)C1)C(Cl)(Cl)Cl)c1cccc(Cl)c1 (stereo unspecified)	i	-2.3	-8	i	i	i	/	/	/
COc1ccc(CNC2CCCc3ccccc32)cc1OC (stereo unspecified)	i	0.25	-11	i	i	i	/	/	/
O=S(=O)(Cc1cc(Sc2ccc(Cl)cc2)nc(-c2ccccc2)n1)c1ccccc1	-8.5*	1.6	-10	i	i	i	i	i	32%*
CN(C)S(=O)(=O)N1CCC(Oc2cccc(C(=O)N3CCCCCCC3)c2)CC1	i	0.85	-5	i	i	i	/	/	/
C/C(=N\NC(=O)c1ccccc1F)c1ccc2c(c1)Nc1ccccc1S2	-15*	-0.74	0	i	i	i	i	i	28%*
CC(=O)Nc1ccc(OC(=O)c2ccco2)cc1	i	-0.61	-3	i	i	i	/	/	/
COc1cc(CNS(=O)(=O)c2ccc3c(c2)CC(C)N3C(C)=O)cc(OC)c1OC (stereo unspecified)	i	-0.81	-9	i	i	i	/	/	/
Cc1ccc(Cl)cc1N1CCN(CC(=O)NC2CCCc3ccccc32)CC1 (stereo unspecified)	i	0.01	-5	i	i	i	i	i	i
COC(=O)c1sccc1NC(=S)N1CCN(c2ccc(F)cc2)CC1	-9.7*	-0.78	-9	i	i	i	i	i	32%*
C1CN(CCN2CCOCC2)CCN1	i	-0.66	-2	i	i	i	/	/	/
COc1cc(C2c3c(oc4ccccc4c3=O)C(=O)N2c2ccc(C)cn2)ccc1O (stereo unspecified)	i	0.43	-7	i	i	i	/	/	/
Cc1ccc(Sc2nnc(Cc3ccccc3)c3ccccc23)cc1	-13*	-1.2	-8	i	i	i	70%*	i	42%*
CCc1ccc(-c2cc(C)no2)cc1S(=O)(=O)N1CCN(c2ccc(C(C)=O)cc2)CC1	i	-0.18	-18	i	i	i	/	/	/
COC(=O)c1cc(CN2CCN(c3ccccc3)CC2)ccc1O	i	-0.45	-3	i	i	i	i	i	i
Cc1ccc(Nc2nc(CSc3nnc(-c4cccnc4)n3-c3ccccc3C)cs2)cc1	-9.9*	1.2	-14	i	i	i	i	i	i
CC1CCCN(C(=O)c2ccc(NC(=O)CC3SC(N4CCCC4)=NC3=O)cc2)C1 (stereo unspecified)	i	0.95	-5	i	i	i	/	/	/
CCCCN(C(=O)Cc1ccc(S(=O)(=O)N2CCOCC2)s1)c1ccccc1	i	-0.4	-7	i	i	i	i	i	i
NC(=O)CC(NC(=O)c1ccc(Br)cc1)c1ccc(NC2CCCCCCC2)c([N+](=O)[O-])c1 (stereo unspecified)	-11*	0.29	-1	i	i	i	i	i	33%*
COc1ccc(-c2noc(C3CCCN(S(=O)(=O)c4cccc(Cl)c4)C3)n2)cc1OC (stereo unspecified)	-8.1*	1.5	-12	i	i	i	i	i	26%*
CCn1cc(CCCC(=O)NCc2ccc(OC)cc2)c2ccccc21	i	-2.5	-3	i	i	i	i	i	i
SMILES	KCNK9 inh	Kir21 inh	hERG rescue	KCNK3 block	KCNQ1 pot	KCNQ1 block	KCNK9 inh conf	Kir21 sel	KCNK9 uninduced
C=CCSc1nnc(CCCCCN2C(=O)c3cccc4cccc(c34)C2=O)o1	i	0.81	-10	i	i	i	i	35%*	i
Nc1c(-c2ccccc2)c(CSc2nc3ccccc3[nH]2)nn1-c1cccc(Cl)c1	-13*	-0.53	-6	i	i	i	71%*	i	38%*
COc1ccc(C(=O)Nn2c(SCC(=O)N3CCC(C)CC3)nc3ccccc3c2=O)cc1	i	0.3	-10	i	i	i	/	/	/
CCCCc1c(O)nc(SCC(=O)c2ccccc2)n(-c2ccccc2OC)c1=O	-13*	-0.63	-19	i	i	i	51%*	i	25%*
CC1CCc2sc(C(=O)NN=C3CCC(c4ccccc4)CC3)cc2C1 (stereo unspecified)	i	1.1	-5	i	i	i	/	/	/
O=[N+]([O-])c1cc(/C=N/O)ccc1Oc1cccc(Cl)c1	-10*	0.34	-14	i	i	i	41%*	i	25%*
CC(C)NC(C(=O)Nc1cc(Cl)cc(Cl)c1)c1ccccc1 (stereo unspecified)	-9.3*	-0.83	-11	i	i	i	34%*	i	25%*
COc1ccc(NC2CCCN(C(=O)c3cccs3)C2)cc1 (stereo unspecified)	i	-1.1	-2	i	i	i	i	i	i
CCOc1ccc(/C=N/NC(=O)C(=O)N2CCCCCC2)c2ccccc12	i	0.07	-7	i	i	i	/	/	/
CCCCN(CC)C(=O)c1cc2cc3ccc(Cl)cc3nc2o1	-8.5*	1.1	-6	i	i	i	44%*	i	i
Cc1cc(C)cc(Oc2nc(C(F)(F)F)nc3ccccc23)c1	i	0.52	-3	i	i	i	i	i	24%*
Cc1cccc(C(=O)Nc2ccc(C(=O)c3ccccc3)cc2)c1	-15*	-0.03	-3	i	i	i	60%*	i	27%*
